As a reminder, the Ki is the dissociation constant of the complex between target and ligand, obtained from inhibition or displacement. As a reminder, the EC50 is the midpoint of the concentration-response curve. Read a high EC50 as lower potency in that assay.

The structures appear in SMILES notation.

The first experiment has as its target T1, Peroxisome proliferator-activated receptor alpha (Homo sapiens, UniProt Q07869).
T1 sequence (Q07869 whole entry): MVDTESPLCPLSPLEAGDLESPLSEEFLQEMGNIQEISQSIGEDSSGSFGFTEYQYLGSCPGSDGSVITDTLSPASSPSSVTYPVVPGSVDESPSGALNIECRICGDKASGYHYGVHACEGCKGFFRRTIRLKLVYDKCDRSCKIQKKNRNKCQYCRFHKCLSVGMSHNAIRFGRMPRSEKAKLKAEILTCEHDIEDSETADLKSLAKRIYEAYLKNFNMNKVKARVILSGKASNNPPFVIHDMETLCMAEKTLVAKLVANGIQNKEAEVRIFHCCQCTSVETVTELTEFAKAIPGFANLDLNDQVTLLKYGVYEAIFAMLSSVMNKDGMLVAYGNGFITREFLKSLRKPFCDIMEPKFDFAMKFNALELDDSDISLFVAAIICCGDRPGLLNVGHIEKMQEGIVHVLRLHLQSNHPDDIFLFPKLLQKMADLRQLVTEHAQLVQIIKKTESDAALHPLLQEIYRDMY
In words: Displacement of radiolabeled GW-2331 from human PPAR alpha by SPA assay.
`CCOC(Cc1ccc(OCCCc2nc(-c3ccccc3)oc2C)cn1)C(=O)O` (stereo not given): the Ki turned out to be 840 nM.

The next experiment has as its target T2, Peroxisome proliferator-activated receptor gamma (Homo sapiens, UniProt P37231).
T2 sequence (P37231 whole entry): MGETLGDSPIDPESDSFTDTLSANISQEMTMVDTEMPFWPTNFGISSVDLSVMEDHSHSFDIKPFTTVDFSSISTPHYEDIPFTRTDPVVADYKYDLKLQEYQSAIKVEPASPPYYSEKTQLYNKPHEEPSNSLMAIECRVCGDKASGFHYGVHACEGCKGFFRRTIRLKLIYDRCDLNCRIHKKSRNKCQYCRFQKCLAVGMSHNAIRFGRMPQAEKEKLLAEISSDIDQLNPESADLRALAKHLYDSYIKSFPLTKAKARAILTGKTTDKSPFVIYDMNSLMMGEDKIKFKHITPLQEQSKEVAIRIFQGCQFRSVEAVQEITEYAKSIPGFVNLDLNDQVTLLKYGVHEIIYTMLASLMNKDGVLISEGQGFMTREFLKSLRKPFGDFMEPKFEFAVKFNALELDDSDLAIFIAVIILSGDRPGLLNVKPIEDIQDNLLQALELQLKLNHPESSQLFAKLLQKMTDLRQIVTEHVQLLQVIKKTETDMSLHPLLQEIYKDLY
The experiment in a line: Agonist activity at human PPAR gamma in HepG2 cells by PPAR-GAL4 transactivation assay. Type of experiment: functional, cell-based.
Regarding `Cc1oc(-c2ccccc2)nc1CCOc1ncc(CC2(C(=O)O)CCCO2)cn1` (stereo not given), the EC50 turned out to be 2500 nM.

Consider `COc1cccc(-c2nc(CCOc3ccc(CC4(C(=O)O)CCCO4)nc3)c(C)o2)c1` (stereo not given), for which the EC50 worked out at 5 nM.

As to `Cc1oc(-c2ccc(Cl)cc2)nc1CCOc1ccc(CC2(C(=O)O)CCCO2)nc1` (stereo not given), it took 130 nM to reach a half-maximal effect (EC50).

In turn, `Cc1cccc(-c2nc(CCOc3ccc(CC4(C(=O)O)CCCO4)nc3)c(C)o2)c1` (stereo not given) gave a concentration for a half-maximal effect (EC50) of 12 nM.

`Cc1oc(-c2ccccc2)nc1CCOc1ccc(CC2(C(=O)O)CCCCO2)nc1` (stereo not given) showed an EC50 above 10000 nM.

A further experiment has as its target T1, Peroxisome proliferator-activated receptor alpha. The experiment in a line: Agonist activity at human PPAR alpha in HepG2 cells by PPAR-GAL4 transactivation assay. The experiment is classed as functional, cell-based.
For `Cc1oc(-c2ccccc2)nc1CCOc1ncc(CC2(C(=O)O)CCCO2)cn1` (stereo not given), the concentration for a half-maximal effect (EC50) was above 10000 nM.

`CCOC(Cc1ccc(OCCCc2nc(-c3ccccc3)oc2C)cn1)C(=O)O` (stereo not given): the response was half-maximal at 886 nM (EC50).

For `COc1cccc(-c2nc(CCOc3ccc(CC4(C(=O)O)CCCO4)nc3)c(C)o2)c1` (stereo not given), it took 1570 nM to reach a half-maximal effect (EC50).

In turn, `Cc1oc(-c2ccc(Cl)cc2)nc1CCOc1ccc(CC2(C(=O)O)CCCO2)nc1` (stereo not given) showed an EC50 of 48 nM.

`Cc1cccc(-c2nc(CCOc3ccc(CC4(C(=O)O)CCCO4)nc3)c(C)o2)c1` (stereo not given) gave an EC50 of 867 nM.

`Cc1oc(-c2ccccc2)nc1CCOc1ccc(CC2(C(=O)O)CCCCO2)nc1` (stereo not given) registered an EC50 above 10000 nM.

The target in the next experiment is T3, Peroxisome proliferator-activated receptor alpha (Homo sapiens) (UniProt Q07869).
T3 sequence (whole entry): T1 sequence (Q07869 whole entry)
In words: Agonist activity at human PPAR alpha in HepG2 cells by PPAR-GAL4 transactivation assay relative to GW-2331. Type of experiment: functional, cell-based. A digest of the protocol: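 Human PPARα–GAL4 chimera in HepG2 cells, transactivation read-out. Compounds titrated. EC50 taken as the concentration giving half of the compound's own maximal response. Percent maximal activation expressed relative to GW2331 as the standard full agonist. Where no plateau was reached, only maximal activity was reported.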
Regarding `Cc1oc(-c2ccccc2)nc1CCOc1ncc(CC2(C(=O)O)CCCO2)cn1` (stereo not given), the Activity is 58%.

Take `CCOC(Cc1ccc(OCCCc2nc(-c3ccccc3)oc2C)cn1)C(=O)O` (stereo not given): the Activity stood at 76%.

`COc1cccc(-c2nc(CCOc3ccc(CC4(C(=O)O)CCCO4)nc3)c(C)o2)c1` (stereo not given) displayed an Activity of 98%.

In turn, `Cc1oc(-c2ccc(Cl)cc2)nc1CCOc1ccc(CC2(C(=O)O)CCCO2)nc1` (stereo not given) yielded an Activity of 122%.

As to `Cc1oc(-c2ccccc2)nc1CCOc1ccc(C[C@@]2(C(=O)O)CCCO2)nc1`, the Activity was found to be 6%.

`Cc1oc(-c2ccccc2)nc1CCOc1ccc(CC2(C(=O)O)CCCO2)nc1` (stereo not given) gave an Activity of 90%.

The compound `Cc1cccc(-c2nc(CCOc3ccc(CC4(C(=O)O)CCCO4)nc3)c(C)o2)c1` (stereo not given) displayed an Activity of 93%.

`Cc1oc(-c2ccccc2)nc1CCOc1ccc(CC2(C(=O)O)CCCCO2)nc1` (stereo not given) had an Activity of 5%.
